Where no end group is shown, it is not given here.

Assay [1] deals with ^8F1^9F1 (module pair of fibronectin, Fn precursor residues 516–608) (Homo sapiens, UniProt P02751). The experiment in a line: ITC, binding to ^8F1^9F1. The settings on record: 10 mM NaH2PO4/K2HPO4, pH 7.4, 25 °C, FnZ peptide 2.97 mM, Fn domain 0.24 mM. A digest of the protocol:
(§1)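 Cell held GBD (proteolytic Fn fragment, dialysed into buffer) or ⁸F1⁹F1 (Pichia-expressed, Endo Hf-trimmed glycans). Syringe held uncapped synthetic test peptide at 10–20× the cell concentration. Both were degassed at 20 °C for 15 min. 2 μl preinjection, then 39 × 7 μl injections at 0.5 μl/s, 307 rpm, 360 s spacing. Averaged heats from a separate peptide-into-buffer run were subtracted; one-site binding fit.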

The target in assay [2] is GBD (gelatin-binding domain of fibronectin) (Homo sapiens, UniProt P02751). Put plainly: ITC, binding to GBD. The method in brief:
as §1
For orientation: ITC needs no label: the signal is the heat of the interaction.

Assay [3] has as its target gelatin-binding domain (GBD) of fibronectin, proteolytic fragment (human). Put plainly: ITC.
Assay [4] has as its target recombinant fibronectin 100-kDa N-terminal fragment (human). The experiment in a line: ITC.
The mark [5] stands for this setting: ITC, 10 mM NaH2PO4/K2HPO4, pH 7.4, 25 °C, FnZ peptide 0.11 mM, Fn domain 0.01 mM.

Chain of GBD (gelatin-binding domain of fibronectin) (P02751 308-608 limits assumed): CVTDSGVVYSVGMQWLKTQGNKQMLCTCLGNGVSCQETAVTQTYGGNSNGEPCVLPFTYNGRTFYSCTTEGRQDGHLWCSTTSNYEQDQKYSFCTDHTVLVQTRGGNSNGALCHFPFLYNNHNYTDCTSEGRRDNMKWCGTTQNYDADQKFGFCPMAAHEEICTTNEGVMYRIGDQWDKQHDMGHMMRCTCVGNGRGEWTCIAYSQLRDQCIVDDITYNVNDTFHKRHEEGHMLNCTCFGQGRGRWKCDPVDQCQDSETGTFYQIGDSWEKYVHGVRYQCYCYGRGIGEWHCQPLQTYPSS
Chain of ^8F1^9F1 (module pair of fibronectin, Fn precursor residues 516–608) (P02751 516-608): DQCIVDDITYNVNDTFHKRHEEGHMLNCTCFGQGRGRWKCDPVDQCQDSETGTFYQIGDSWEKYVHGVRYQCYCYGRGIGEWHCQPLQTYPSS

As a reminder, the Kd is a measure of binding affinity in units of concentration. In assay [1], RNPHLMGIGGGLAGESGETTPK [FnZ peptide] had a ΔH of -29.8 kcal/mol and a ΔS of −77.2 cal/mol K^−1. The molecule further returned a Kd in assay [2] of 540 ± 40 nM. In assay [2] (setting [5]), this molecule displayed a ΔH of -17.7 kcal/mol and a ΔS of −30.8 cal/mol K^−1.
With H-RNPHLMGIGGGLAGESGETTPK-OH [FnZ synthetic peptide, residues 370-391], in assay [3], the Kd turned out to be 540 nM and the dH is -17.7 kcal/mol.

B1: FnZ(370-428), recombinant fragment of the fibronectin-binding protein FnZ from S. zooepidemicus (domain or fragment)
chain: GPLGSRNPHLMGIGGGLAGESGETTPKPGQTGGQGPVIETTEDTQKGMSGQSGGTIESENTKKP
The term stoichiometry N denotes the number of molecules, sites or subunits per partner or assembly. B1: in assay [4], the Kd is 0.8 nM, the dH was -54.6 kcal/mol and the stoichiometry N worked out at 1.06.
